Source: PubChem (The Scripps Research Institute Molecular Screening Center)
Rows were chosen to be rich in hits. Some 0.55% of all compounds tested hit in one or more screens of this group.
TRPML3 agonist – human TRPML3 channel agonists, primary screen, cell-based, HEK293 TRPML3-YFP, Fluo-8 calcium fluorescence, 3 µM. Mucolipin-3 (Homo sapiens), Q8TDD5. activation, % at 3 µM. 0.29% of 220,000 active. 100% = the carbachol control signal;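 active = activation above its plate's cutoff, the mean activation of the plate's test wells plus 3 SD, cut at about 12% in these data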;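 also: 0% = DMSO only wells and 100% = carbachol wells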
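Material: TRPML3-YFP stable HEK293 cells | Dosing: One concentration, 3 µM nominal, 0.3% DMSO | Timing: 125 s total fluorescence read per well | Technique: Fluo-8 calcium dye fluorescence, ex 470-495, em 515-575 nm | Measure: Percent activation from peak-to-basal fluorescence ratio, scaled between DMSO and carbachol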
V1aR counter – agonists of human V1a receptor, primary screen, counter-screen for OXTR agonist project, fluorescence, CHO-V1R cells; Vasopressin V1a receptor (Homo sapiens), P37288; Fluo-8 calcium fluorescence, agonist mode; 0% DMSO, 100% 3 nM vasopressin; activation, % at 3 µM; 0.25% of 320,000 active;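 active = activation above the mean activation of all tested compounds plus 3 SD, per screening run, cut at about 20% in these data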;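 also: signal is peak over basal fluorescence ratio across a 100 second FLIPR read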
Target sequence (P37288 whole entry, looked up): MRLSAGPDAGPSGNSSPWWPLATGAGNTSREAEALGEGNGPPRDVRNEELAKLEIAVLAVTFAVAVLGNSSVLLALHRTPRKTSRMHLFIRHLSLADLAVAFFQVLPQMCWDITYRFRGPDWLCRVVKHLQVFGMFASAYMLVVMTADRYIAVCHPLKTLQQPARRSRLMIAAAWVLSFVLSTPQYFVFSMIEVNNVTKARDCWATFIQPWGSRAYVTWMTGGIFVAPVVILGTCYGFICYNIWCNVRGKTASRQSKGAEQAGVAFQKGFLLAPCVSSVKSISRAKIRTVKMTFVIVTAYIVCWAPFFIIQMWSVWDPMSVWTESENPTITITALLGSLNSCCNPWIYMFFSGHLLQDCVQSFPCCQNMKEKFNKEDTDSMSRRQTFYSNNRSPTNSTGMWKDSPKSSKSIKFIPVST
OXTR ag – human OXTR agonists, primary screen, fluorescence, CHO-OTR cells, Fluo-8 calcium; 0.32% of 320,000 active; activation, % at 3 µM; AID 2435, 2010; Oxytocin receptor (Homo sapiens), P30559; Fluo-8 calcium fluorescence; normalized: DMSO 0%, oxytocin 100%;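 active = activation above the mean of all tested compounds plus 3 SD, cutoff set per screening run, cut at about 20% in these data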;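 also: peak over basal fluorescence ratio from a 100 s FLIPR kinetic read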
zfTRPN1 agonist – zebrafish TRPN1 channel agonists, primary screen, cell-based, HEK293, calcium fluorescence; transient receptor potential cation channel N1 (TRPN1/NompC), Danio rerio; HEK293 zebrafish TRPN1-YFP, Fluo-8 calcium fluorescence; 100% = response to 87 µM carbachol; activation, % at 3 µM; 0.18% of 220,000 active;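 active = activation above its plate's cutoff, the mean activation of test wells on that plate plus 3 SD, cut at about 19% in these data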;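 also: 0% = DMSO alone and 100% = 87 µM carbachol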
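Material – zebrafish TRPN1-YFP in HEK293 cells · Doses – 3 µM single point · Schedule – dye 1 h 37 °C plus 30 min RT · Signal – Fluo-8 calcium fluorescence, excitation 470-495 nm, emission 515-575 nm · Read-out – % activation versus carbachol response · Control set – carbachol high, DMSO low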
OXTR potentiate – human OXTR potentiators, primary screen, fluorescence, CHO-OTR cells, Fluo-8 calcium; Oxytocin receptor (Homo sapiens), P30559; Fluo-8 calcium fluorescence, potentiator mode; 0% = oxytocin EC15, 100% = EC100; activation, % at 3 µM; 0.061% of 320,000 active; AID 2445, 2010;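 active = activation above that plate's cutoff, the mean activation of tested compounds plus 3 SD, cut at about 6.6% in these data, passing the limit was not always enough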;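 also: 100% uses oxytocin at 75 nM as the full agonist control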
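test system = CHO-OTR cells, human receptor | compound = single-point 3.0 µM | schedule = 6 min compound pre-incubation at room temperature, 100 s kinetic read | signal = Fluo-8 no-wash calcium dye fluorescence, excitation 470-495 nm, emission 515-575 nm | repeats = single well per compound, singlicate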
V1R ag confirm – V1a receptor agonists, calcium signal, confirmation, Fluo-8 calcium fluorescence, CHO-V1R cells; activation, % at 3 µM; 20% of 180 active; agonist; AID 434964, 2010; shares compounds with V1aR counter;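 active = average activation exceeds primary screen hit cutoff, cut at about 21% in these data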;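 also: peak over basal fluorescence ratio during a 100 s FLIPR read; 0% = DMSO only wells and 100% = 3 nM vasopressin wells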
OXTR counter – human OXTR agonists, counter-screen for V1R agonist project, fluorescence, CHO-OTR cells, triplicate; shares compounds with V1aR counter; Fluo-8 calcium fluorescence; activation, % at 3 µM; 10% of 180 active; AID 434969, 2010;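 active = mean activation over three repeats above the cutoff from the earlier oxytocin receptor agonist screen, cut at about 20% in these data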;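 also: peak over minimum fluorescence ratio within a 100 second FLIPR read; 0% = DMSO only wells and 100% = oxytocin high control wells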
* marks the source's active call; other numbers are inactive results.

Cc1ccc(NS(=O)(=O)c2ccc(C(=O)N3CCCCCC3)cc2)cc1 was read as V1aR counter 20.8*, OXTR ag 13.8, OXTR potentiate -12.5, V1R ag confirm 13.2 and OXTR counter 17.1.
For O=C(CSc1ncc(-c2ccc(F)cc2)n1Cc1ccco1)Nc1nccs1 the results were TRPML3 agonist -0.7, V1aR counter 28.6*, OXTR ag 15.7, zfTRPN1 agonist 0.3, OXTR potentiate -33.9, V1R ag confirm 10.9 and OXTR counter 16.4.
Screening CC[C@]1(c2cccc(C)c2)C(=O)N(C(=O)OC)N1C(=O)OC returned V1aR counter -0.2, OXTR ag 0.4 and OXTR potentiate 0.0.
O=C(c1ccccc1NS(=O)(=O)c1ccc(Cl)cc1)N1CCc2ccccc21 was read as TRPML3 agonist -0.4, V1aR counter 21.4*, OXTR ag -1.4, zfTRPN1 agonist -0.5, OXTR potentiate 1.2, V1R ag confirm 0.9 and OXTR counter -0.1.
For Cc1ccc(/C(N)=N/OC(=O)CN(C)S(=O)(=O)c2ccc(C)cc2)cc1 the results were V1aR counter 3.9, OXTR ag -0.3 and OXTR potentiate -8.4.
`C=CCn1c(SCC(=O)C23CC4CC(CC(C4)C2)C3)nc(O)cc1=O` gave TRPML3 agonist 0.7, V1aR counter 0.3, OXTR ag -0.4, zfTRPN1 agonist -0.3 and OXTR potentiate -8.1.
For Cc1c(C(=O)NCc2cccnc2)oc2ccc(S(=O)(=O)N3CCCCCC3)cc12 the results were TRPML3 agonist 1.2, V1aR counter 6.0, OXTR ag 5.2, zfTRPN1 agonist 6.9 and OXTR potentiate -23.6.
For COC(=O)C1=C(C)N(Cc2ccccc2)C(=NCCc2c[nH]c3ccccc23)N[C@H]1c1cccc(C(F)(F)F)c1 the results were V1aR counter 20.3*, OXTR ag 15.5, OXTR potentiate -4.9, V1R ag confirm 3.5 and OXTR counter 6.3.
`c1cc2c3c(cccc3c1)NC1(CCC3(CC1)Nc1cccc4cccc(c14)N3)N2` gave TRPML3 agonist 9.3, V1aR counter 32.1*, OXTR ag 11.2, zfTRPN1 agonist 17.7, OXTR potentiate -17.1, V1R ag confirm 4.1 and OXTR counter 17.0.
Cc1ccc(S(=O)(=O)N(C)c2ccc3ccccc3c2)cc1 was read as TRPML3 agonist -0.1, V1aR counter -0.8, OXTR ag -2.6, zfTRPN1 agonist -1.3 and OXTR potentiate -6.9.
Screening O=C(OCCN1C(=O)c2cccc3c(N4CCOCC4)ccc(c23)C1=O)c1ccccc1Cl returned TRPML3 agonist 2.5, V1aR counter 25.7*, OXTR ag 11.7, zfTRPN1 agonist 7.1, OXTR potentiate -11.1, V1R ag confirm 30.3* and OXTR counter 42.3*.
For Cn1nnnc1SCC(=O)Nc1cc(S(=O)(=O)N2CCCCC2)ccc1Cl the results were V1aR counter 3.5, OXTR ag 2.9 and OXTR potentiate 4.1.
Screening CN(CC(=O)NCc1ccc(F)cc1)CC(=O)Nc1ccc(Cl)c(C(F)(F)F)c1 returned V1aR counter 29.1*, OXTR ag 16.4, OXTR potentiate -14.9, V1R ag confirm 9.6 and OXTR counter 13.3.
Screening Cn1c(=O)c2c(nc(SCC(=O)N(C3CCCCC3)C3CCCCC3)n2C)n(C)c1=O returned TRPML3 agonist 0.8 and zfTRPN1 agonist 0.4.
For Cc1ccc(NC(=O)c2ccc(OC(=S)N3CCOCC3)cc2)cc1 the results were TRPML3 agonist 1.4, V1aR counter 26.2*, OXTR ag 3.5, zfTRPN1 agonist 0.2, OXTR potentiate -12.8, V1R ag confirm 0.0 and OXTR counter 0.2.
Screening CC(C)=CCC[C@](C)(O[C@@H]1O[C@H](CO[C@@H]2O[C@H](CO)[C@@H](O)[C@H](O)[C@H]2O)[C@@H](O)[C@H](O)[C@H]1O)C1CC[C@]2(C)C1C(=O)CC1[C@@]3(C)CC[C@H](O[C@H]4O[C@@H](CO)[C@H](O)[C@@H](O)[C@@H]4O)C(C)(C)C3CC[C@]12C (stereo partly specified) returned V1aR counter 0.6, OXTR ag 0.8 and OXTR potentiate -2.3.
Screening NS(=O)(=O)c1ccc2nc(NC(=O)Nc3ccc(F)cc3)sc2c1 returned V1aR counter 24.3*, OXTR ag 1.3, OXTR potentiate -1.7, V1R ag confirm 1.3 and OXTR counter 1.2.
CCOCCCNC(=O)c1ccc(NC(=O)C2CCCO2)cc1 (stereo unspecified) was read as V1aR counter 1.5, OXTR ag 1.0 and OXTR potentiate -7.5.
For CC(C)c1ccc(NC(=O)C2CCC(CNC(=O)[C@@H]3Cc4ccccc4CN3)CC2)cc1 (stereo partly specified) the results were V1aR counter 23.6*, OXTR ag 15.5, OXTR potentiate -7.6, V1R ag confirm 4.5 and OXTR counter 10.0.
Screening Fc1c(F)c(F)c(N=Cc2ccc3ncccc3c2)c(F)c1F returned TRPML3 agonist 0.3, V1aR counter 0.6, OXTR ag -0.5, zfTRPN1 agonist 0.7 and OXTR potentiate -7.7.
Nc1ncnc2c1nc(Br)n2[C@@H]1O[C@@H]2COP(=O)(O)O[C@H]2[C@H]1O was read as V1aR counter -0.3, OXTR ag -0.5 and OXTR potentiate -12.2.
For O=C(CCCN=C1NS(=O)(=O)c2ccccc21)OCC(=O)c1ccc(Br)cc1 the results were V1aR counter 25.8*, OXTR ag 14.5, OXTR potentiate -14.0, V1R ag confirm 10.4 and OXTR counter 7.9.
COc1ccc(C(CC(=O)Nc2ccc(C)cn2)N2Cc3ccccc3C2=O)cc1 (stereo unspecified) was read as V1aR counter 0.1, OXTR ag 1.7 and OXTR potentiate -8.9.
`COCCN=C1N[C@@H](c2cccc(C(F)(F)F)c2)C(C(=O)OC)=C(C)N1Cc1ccccc1` gave V1aR counter 5.2, OXTR ag 14.0 and OXTR potentiate -10.5.
For O=c1c(-c2nc3ccccc3s2)cccn1Cc1ccc(Cl)cc1 the results were TRPML3 agonist 1.1, V1aR counter 22.4*, OXTR ag 0.3, zfTRPN1 agonist -0.3, OXTR potentiate -16.7, V1R ag confirm -0.2 and OXTR counter -0.5.
